{"source": "ChEMBL document CHEMBL2311425", "about": "“Histone deacetylase (HDAC) inhibitors with a novel connecting unit linker region reveal a selectivity profile for HDAC4 and HDAC5 with improved activity against chemoresistant cancer cells” (J Med Chem, 2013)", "key": {"MDA-MB-231 [1]": {"system": "MDA-MB-231", "assay": "Potentiation of 25 uM cisplatin-induced toxicity in 1 uM cisplatin resistant human MDA-MB-231 cells at 0.5 uM pretreated for 48 hrs followed by 1 uM cisplatin treatment by MTT assay", "format": "functional"}, "MDA-MB-231 [2]": {"system": "MDA-MB-231", "assay": "Potentiation of […] cisplatin-induced toxicity in 1 uM cisplatin resistant human MDA-MB-231 cells at 0.5 uM pretreated for 48 hrs followed by 1 uM cisplatin treatment by MTT assay", "format": "functional"}, "Histone deacetylase [3]": {"target": "Histone deacetylase", "assay": "Inhibition of HDAC in cisplatin resistant human A2780 cells after 18 hrs by fluorescence assay", "format": "cell-based"}, "A2780 [4]": {"system": "A2780", "assay": "Potentiation of 20 uM cisplatin-induced toxicity in 5 uM cisplatin resistant human A2780 cells at 1.5 uM pretreated for 48 hrs followed by 5 uM cisplatin treatment by MTT assay", "format": "functional"}, "KYSE-510 [5]": {"system": "KYSE-510", "assay": "Potentiation of 1 uM cisplatin-induced toxicity in 0.5 uM cisplatin resistant human KYSE-510 cells at 1 uM pretreated for 48 hrs followed by 0.5 uM cisplatin treatment by MTT assay", "format": "functional"}, "[6]": {"system": "A2780 CisR (Homo sapiens)", "assay": "cells", "conditions": "72 h"}, "CAL-27 [7]": {"system": "CAL-27", "assay": "Potentiation of 5 uM cisplatin-induced toxicity in 1 uM cisplatin resistant human CAL27 cells at 0.25 uM pretreated for 48 hrs followed by 1 uM cisplatin treatment by MTT assay", "format": "functional"}, "KYSE-510 [8]": {"system": "KYSE-510", "assay": "Potentiation of 3.16 uM cisplatin-induced toxicity in 0.5 uM cisplatin resistant human KYSE-510 cells at 1 uM pretreated for 48 hrs followed by 0.5 uM cisplatin treatment by MTT assay", "format": "functional"}, "CAL-27 [9]": {"system": "CAL-27", "assay": "Potentiation of 10 uM cisplatin-induced toxicity in 1 uM cisplatin resistant human CAL27 cells at 0.25 uM pretreated for 48 hrs followed by 1 uM cisplatin treatment by MTT assay", "format": "functional"}, "KYSE-510 [10]": {"system": "KYSE-510", "assay": "Cytotoxicity against cisplatin sensitive human KYSE-510 cells after 72 hrs by MTT assay", "format": "functional, cell-based", "conditions": "KYSE-510, 72 h"}, "Histone deacetylase 4": {"target": "Histone deacetylase 4 (Homo sapiens, UniProt P56524)", "sequence (P56524 whole entry)": "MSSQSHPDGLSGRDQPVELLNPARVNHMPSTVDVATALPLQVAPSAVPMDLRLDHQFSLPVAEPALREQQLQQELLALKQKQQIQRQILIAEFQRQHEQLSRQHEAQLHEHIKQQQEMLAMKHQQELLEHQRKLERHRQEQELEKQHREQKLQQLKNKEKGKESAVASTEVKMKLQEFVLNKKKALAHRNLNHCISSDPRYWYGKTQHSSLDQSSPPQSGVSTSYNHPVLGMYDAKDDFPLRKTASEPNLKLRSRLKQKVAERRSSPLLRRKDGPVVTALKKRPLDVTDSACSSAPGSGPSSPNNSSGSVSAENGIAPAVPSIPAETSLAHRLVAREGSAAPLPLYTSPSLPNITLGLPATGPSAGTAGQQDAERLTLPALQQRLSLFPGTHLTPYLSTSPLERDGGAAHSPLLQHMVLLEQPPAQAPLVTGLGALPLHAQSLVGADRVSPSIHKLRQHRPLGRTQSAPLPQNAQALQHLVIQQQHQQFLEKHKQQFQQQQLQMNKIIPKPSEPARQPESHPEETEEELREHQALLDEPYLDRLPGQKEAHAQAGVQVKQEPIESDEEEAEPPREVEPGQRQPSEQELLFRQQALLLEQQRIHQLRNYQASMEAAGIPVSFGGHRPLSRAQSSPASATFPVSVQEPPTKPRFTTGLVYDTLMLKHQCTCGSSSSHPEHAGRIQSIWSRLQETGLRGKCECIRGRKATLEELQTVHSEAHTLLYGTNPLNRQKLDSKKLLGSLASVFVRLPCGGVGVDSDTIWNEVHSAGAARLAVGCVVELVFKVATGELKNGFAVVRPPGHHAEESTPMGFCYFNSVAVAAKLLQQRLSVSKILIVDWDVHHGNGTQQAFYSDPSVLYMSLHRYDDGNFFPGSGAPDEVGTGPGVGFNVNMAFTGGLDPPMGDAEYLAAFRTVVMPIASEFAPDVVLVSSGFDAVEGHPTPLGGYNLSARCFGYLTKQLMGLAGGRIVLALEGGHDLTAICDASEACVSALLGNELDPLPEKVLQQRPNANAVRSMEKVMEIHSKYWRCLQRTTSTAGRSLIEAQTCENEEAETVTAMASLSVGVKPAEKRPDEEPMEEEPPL", "assay": "Inhibition of human HDAC4 by fluorescence assay"}, "CAL-27 [11]": {"system": "CAL-27", "assay": "Potentiation of 5 uM cisplatin-induced toxicity in 1 uM cisplatin resistant human CAL27 cells at 0.5 uM pretreated for 48 hrs followed by 1 uM cisplatin treatment by MTT assay", "format": "functional"}, "CAL-27 [12]": {"system": "CAL-27", "assay": "Potentiation of 10 uM cisplatin-induced toxicity in 1 uM cisplatin resistant human CAL27 cells at 1.5 uM pretreated for 48 hrs followed by 1 uM cisplatin treatment by MTT assay", "format": "functional"}, "Histone deacetylase [13]": {"target": "Histone deacetylase", "assay": "Inhibition of HDAC in cisplatin sensitive human KYSE-510 cells after 18 hrs by fluorescence assay", "format": "cell-based"}, "Histone deacetylase [14]": {"target": "Histone deacetylase", "assay": "Inhibition of HDAC in cisplatin resistant human CAL27 cells after 18 hrs by fluorescence assay", "format": "cell-based", "conditions": "cal-27"}, "KYSE-510 [15]": {"system": "KYSE-510", "assay": "Potentiation of 8 uM cisplatin-induced toxicity in 0.5 uM cisplatin resistant human KYSE-510 cells at 0.25 uM pretreated for 48 hrs followed by 0.5 uM cisplatin treatment by MTT assay", "format": "functional"}, "CAL-27 [16]": {"system": "CAL-27", "assay": "Potentiation of 1 uM cisplatin-induced toxicity in 1 uM cisplatin resistant human CAL27 cells at 0.5 uM pretreated for 48 hrs followed by 1 uM cisplatin treatment by MTT assay", "format": "functional"}, "A2780 [17]": {"system": "A2780", "assay": "Potentiation of 8 uM cisplatin-induced toxicity in 5 uM cisplatin resistant human A2780 cells at 0.5 uM pretreated for 48 hrs followed by 5 uM cisplatin treatment by MTT assay", "format": "functional"}, "KYSE-510 [18]": {"system": "KYSE-510", "assay": "Potentiation of 0.75 uM cisplatin-induced toxicity in 0.5 uM cisplatin resistant human KYSE-510 cells at 1 uM pretreated for 48 hrs followed by 0.5 uM cisplatin treatment by MTT assay", "format": "functional", "how_it_was_run": "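Cisplatin-resistant Kyse510 CisR (derived by weekly cycles of cisplatin over 24−30 weeks), grown in RPMI 1640 with 10% FCS at 37 °C, 5% CO₂. Test agent added 48 h before cisplatin, then 72 h further incubation. Viability by MTT (read at 544/690 nm) relative to untreated control wells. Combination index by Chou−Talalay method. Mean of three experiments.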"}, "A2780 [19]": {"system": "A2780", "assay": "Potentiation of 1 uM cisplatin-induced toxicity in 5 uM cisplatin resistant human A2780 cells at 1.5 uM pretreated for 48 hrs followed by 5 uM cisplatin treatment by MTT assay", "format": "functional"}, "Histone deacetylase [20]": {"target": "Histone deacetylase", "assay": "Inhibition of HDAC in human A2780 cells after 18 hrs by fluorescence assay", "format": "cell-based"}, "MDA-MB-231 [21]": {"system": "MDA-MB-231", "assay": "Potentiation of 40 uM cisplatin-induced toxicity in 1 uM cisplatin resistant human MDA-MB-231 cells at 0.5 uM pretreated for 48 hrs followed by 1 uM cisplatin treatment by MTT assay", "format": "functional"}, "A2780 [22]": {"system": "A2780", "assay": "Potentiation of 8 uM cisplatin-induced toxicity in 5 uM cisplatin resistant human A2780 cells at 1.5 uM pretreated for 48 hrs followed by 5 uM cisplatin treatment by MTT assay", "format": "functional"}, "CAL-27 [23]": {"system": "CAL-27", "assay": "Cytotoxicity against cisplatin sensitive human CAL27 cells after 72 hrs by MTT assay", "format": "functional, cell-based", "conditions": "CAL-27, 72 h"}, "KYSE-510 [24]": {"system": "KYSE-510", "assay": "Potentiation of 8 uM cisplatin-induced toxicity in 0.5 uM cisplatin resistant human KYSE-510 cells at 1.5 uM pretreated for 48 hrs followed by 0.5 uM cisplatin treatment by MTT assay", "format": "functional"}, "MDA-MB-231 [25]": {"system": "MDA-MB-231", "assay": "Potentiation of 40 uM cisplatin-induced toxicity in 1 uM cisplatin resistant human MDA-MB-231 cells at 0.25 uM pretreated for 48 hrs followed by 1 uM cisplatin treatment by MTT assay", "format": "functional"}, "KYSE-510 [26]": {"system": "KYSE-510", "assay": "Cytotoxicity against cisplatin resistant human KYSE-510 cells after 72 hrs by MTT assay", "format": "functional, cell-based", "conditions": "KYSE-510, 72 h"}, "MDA-MB-231 [27]": {"system": "MDA-MB-231", "assay": "Potentiation of 25 uM cisplatin-induced toxicity in 1 uM cisplatin resistant human MDA-MB-231 cells at 0.25 uM pretreated for 48 hrs followed by 1 uM cisplatin treatment by MTT assay", "format": "functional"}, "A2780 [28]": {"system": "A2780", "assay": "Potentiation of 1 uM cisplatin-induced toxicity in 5 uM cisplatin resistant human A2780 cells at 0.25 uM pretreated for 48 hrs followed by 5 uM cisplatin treatment by MTT assay", "format": "functional"}, "A2780 [29]": {"system": "A2780", "assay": "Potentiation of 8 uM cisplatin-induced toxicity in 5 uM cisplatin resistant human A2780 cells at 0.25 uM pretreated for 48 hrs followed by 5 uM cisplatin treatment by MTT assay", "format": "functional"}, "KYSE-510 [30]": {"system": "KYSE-510", "assay": "Potentiation of 3.16 uM cisplatin-induced toxicity in 0.5 uM cisplatin resistant human KYSE-510 cells at 0.25 uM pretreated for 48 hrs followed by 0.5 uM cisplatin treatment by MTT assay", "format": "functional"}}}
{"smiles": "Cc1cc(C)cc(C(=O)NOCCCCCC(=O)NO)c1", "values": [{"measurement": "Activity", "setting": "MDA-MB-231 [1]", "value": "Dose-dependent effect"}, {"measurement": "fractional inhibitory concentration index (FICI)", "setting": "MDA-MB-231 [1]", "value": 0.79}, {"measurement": "Activity", "setting": "MDA-MB-231 [2]", "value": "Dose-dependent effect"}, {"measurement": "fractional inhibitory concentration index (FICI)", "setting": "MDA-MB-231 [2]", "value": 0.81}, {"measurement": "IC50", "setting": "Histone deacetylase [3]", "value": 320, "unit": "nM"}, {"measurement": "Activity", "setting": "A2780 [4]", "value": "Dose-dependent effect"}, {"measurement": "fractional inhibitory concentration index (FICI)", "setting": "A2780 [4]", "value": 0.64}, {"measurement": "Activity", "setting": "KYSE-510 [5]", "value": "Dose-dependent effect"}, {"measurement": "fractional inhibitory concentration index (FICI)", "setting": "KYSE-510 [5]", "value": 0.05}, {"measurement": "IC50", "setting": "[6]", "value": 320, "unit": "nM"}, {"measurement": "Activity", "setting": "CAL-27 [7]", "value": "Dose-dependent effect"}, {"measurement": "Activity", "setting": "KYSE-510 [8]", "value": "Dose-dependent effect"}, {"measurement": "fractional inhibitory concentration index (FICI)", "setting": "KYSE-510 [8]", "value": 0.09}, {"measurement": "Activity", "setting": "CAL-27 [9]", "value": "Dose-dependent effect"}, {"measurement": "fractional inhibitory concentration index (FICI)", "setting": "CAL-27 [9]", "value": 0.85}, {"measurement": "IC50", "setting": "KYSE-510 [10]", "value": 2960, "unit": "nM"}, {"measurement": "IC50", "setting": "Histone deacetylase 4", "value": 11.9, "unit": "nM"}, {"measurement": "Activity", "setting": "CAL-27 [11]", "value": "Dose-dependent effect"}, {"measurement": "fractional inhibitory concentration index (FICI)", "setting": "CAL-27 [11]", "value": 0.45}, {"measurement": "Activity", "setting": "CAL-27 [12]", "value": "Dose-dependent effect"}, {"measurement": "fractional inhibitory concentration index (FICI)", "setting": "CAL-27 [12]", "value": 0.2}, {"measurement": "IC50", "setting": "Histone deacetylase [13]", "value": 1000, "unit": "nM"}, {"measurement": "IC50", "setting": "Histone deacetylase [14]", "value": 360, "unit": "nM"}, {"measurement": "Activity", "setting": "KYSE-510 [15]", "value": "Dose-dependent effect"}, {"measurement": "fractional inhibitory concentration index (FICI)", "setting": "KYSE-510 [15]", "value": 0.18}, {"measurement": "Activity", "setting": "CAL-27 [16]", "value": "Dose-dependent effect"}, {"measurement": "fractional inhibitory concentration index (FICI)", "setting": "CAL-27 [16]", "value": "<0.2"}, {"measurement": "Activity", "setting": "A2780 [17]", "value": "Dose-dependent effect"}, {"measurement": "fractional inhibitory concentration index (FICI)", "setting": "A2780 [17]", "value": 0.66}, {"measurement": "Activity", "setting": "KYSE-510 [18]", "value": "Dose-dependent effect"}, {"measurement": "fractional inhibitory concentration index (FICI)", "setting": "KYSE-510 [18]", "value": 0.05}, {"measurement": "Activity", "setting": "A2780 [19]", "value": "Dose-dependent effect"}, {"measurement": "fractional inhibitory concentration index (FICI)", "setting": "A2780 [19]", "value": 0.97}, {"measurement": "IC50", "setting": "Histone deacetylase [20]", "value": 650, "unit": "nM"}, {"measurement": "Activity", "setting": "MDA-MB-231 [21]", "value": "Dose-dependent effect"}, {"measurement": "fractional inhibitory concentration index (FICI)", "setting": "MDA-MB-231 [21]", "value": 0.88}, {"measurement": "Activity", "setting": "A2780 [22]", "value": "Dose-dependent effect"}, {"measurement": "fractional inhibitory concentration index (FICI)", "setting": "A2780 [22]", "value": 0.74}, {"measurement": "IC50", "setting": "CAL-27 [23]", "value": 1030, "unit": "nM"}, {"measurement": "Activity", "setting": "KYSE-510 [24]", "value": "Dose-dependent effect"}, {"measurement": "fractional inhibitory concentration index (FICI)", "setting": "KYSE-510 [24]", "value": 0.16}, {"measurement": "Activity", "setting": "MDA-MB-231 [25]", "value": "Dose-dependent effect"}, {"measurement": "IC50", "setting": "KYSE-510 [26]", "value": 2480, "unit": "nM"}, {"measurement": "Activity", "setting": "MDA-MB-231 [27]", "value": "Dose-dependent effect"}, {"measurement": "Activity", "setting": "A2780 [28]", "value": "Dose-dependent effect"}, {"measurement": "Activity", "setting": "A2780 [29]", "value": "Dose-dependent effect"}, {"measurement": "fractional inhibitory concentration index (FICI)", "setting": "A2780 [29]", "value": 0.78}, {"measurement": "Activity", "setting": "KYSE-510 [30]", "value": "Dose-dependent effect"}, {"measurement": "fractional inhibitory concentration index (FICI)", "setting": "KYSE-510 [30]", "value": 0.18}]}
